Key:
hNPT4 = biological target: T1, hNPT4 (Homo sapiens, UniProt O00476); assay: hNPT4 expressing oocytes, [14C]UA uptake inhibition; assay type: cell-based; conditions: for [14C]UA uptake inhibition via hNPT4, inhibitor outside: inhibitor in uptake solution
T1 sequence (O00476 1-498 isoform O00476-2): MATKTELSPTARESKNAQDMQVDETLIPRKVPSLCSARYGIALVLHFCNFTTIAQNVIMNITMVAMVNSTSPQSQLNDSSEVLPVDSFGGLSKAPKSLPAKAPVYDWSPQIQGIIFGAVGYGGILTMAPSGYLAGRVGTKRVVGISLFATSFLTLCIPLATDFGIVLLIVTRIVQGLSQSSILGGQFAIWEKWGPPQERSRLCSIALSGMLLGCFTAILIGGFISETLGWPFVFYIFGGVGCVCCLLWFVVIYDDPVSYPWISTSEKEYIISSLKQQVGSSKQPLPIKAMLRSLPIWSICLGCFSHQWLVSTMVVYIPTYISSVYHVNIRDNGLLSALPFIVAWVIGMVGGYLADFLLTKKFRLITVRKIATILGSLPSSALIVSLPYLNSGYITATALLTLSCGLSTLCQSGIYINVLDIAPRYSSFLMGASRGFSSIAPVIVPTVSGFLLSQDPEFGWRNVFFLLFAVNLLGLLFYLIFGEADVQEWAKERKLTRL
Summary of the method: (§1)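 Xenopus oocytes were injected with 25 ng cRNA for hNPT4 or hOAT10 and held 2–3 days at 18 ± 2 °C. [14C]uric acid uptake was measured at room temperature in ND96. Inhibitor was either added to the uptake solution (outside) or injected into the oocyte (46 nL, inside); injected oocytes were washed and then incubated 60 min with substrate. Uptake was stopped with ice-cold washes, oocytes were SDS-solubilised and counted by scintillation, and results are mean ± S.D.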

hOAT3 = biological target: T2, hOAT3 (Homo sapiens, UniProt Q8TCC7); assay: hOAT3 expressing oocytes, [14C]UA uptake inhibition; assay type: cell-based; conditions: inhibitor injected inside the oocyte
T2 sequence (Q8TCC7 1-542): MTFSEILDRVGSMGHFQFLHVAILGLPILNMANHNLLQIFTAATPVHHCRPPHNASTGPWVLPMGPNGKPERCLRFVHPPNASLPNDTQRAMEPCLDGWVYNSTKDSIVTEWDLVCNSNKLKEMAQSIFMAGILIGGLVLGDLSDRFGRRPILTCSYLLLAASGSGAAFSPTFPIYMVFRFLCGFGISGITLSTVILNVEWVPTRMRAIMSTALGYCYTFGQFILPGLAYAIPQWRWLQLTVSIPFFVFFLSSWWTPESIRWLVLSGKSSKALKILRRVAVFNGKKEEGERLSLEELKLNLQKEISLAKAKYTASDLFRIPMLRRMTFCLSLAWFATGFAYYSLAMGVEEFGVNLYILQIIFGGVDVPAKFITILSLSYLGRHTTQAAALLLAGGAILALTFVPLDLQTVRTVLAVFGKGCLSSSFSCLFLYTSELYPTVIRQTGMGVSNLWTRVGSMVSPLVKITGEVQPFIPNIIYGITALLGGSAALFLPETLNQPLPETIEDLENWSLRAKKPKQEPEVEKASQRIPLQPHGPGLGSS

[1] = Rat pharmacokinetic study; assay type: in vivo; conditions: male, Sprague-Dawley, whole blood
Summary of the method: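 Adult male Sprague-Dawley rats (286 ± 12 g) were fasted 12–15 hr, n=5 per route. IV dosing was a bolus of about 300 µL over 30 sec into the orbital sinus under isoflurane, from aqueous 10% DMSO solution. Oral dosing was a CMC-formulated capsule, 19.6 mg/kg, followed by 500 µL water. Tail-vein blood was collected into K2EDTA from 0.083 to 24 hr (iv) or 0.5 to 30 hr (oral). Test compound was extracted with internal standard and quantified by LC/MS-MS (ESI−) against blood standard curves; LOQ 1.08 ng/mL.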

OATP-1B1 = biological target: T3, OATP-1B1 (Homo sapiens, UniProt Q9Y6L6); assay: OATP-1B1 expressing oocytes, [3H]estrone sulfate uptake inhibition; assay type: cell-based; conditions: OATP-1B1 IC50, substrate [3H]estrone sulfate, value in nM
T3 sequence (Q9Y6L6 1-691): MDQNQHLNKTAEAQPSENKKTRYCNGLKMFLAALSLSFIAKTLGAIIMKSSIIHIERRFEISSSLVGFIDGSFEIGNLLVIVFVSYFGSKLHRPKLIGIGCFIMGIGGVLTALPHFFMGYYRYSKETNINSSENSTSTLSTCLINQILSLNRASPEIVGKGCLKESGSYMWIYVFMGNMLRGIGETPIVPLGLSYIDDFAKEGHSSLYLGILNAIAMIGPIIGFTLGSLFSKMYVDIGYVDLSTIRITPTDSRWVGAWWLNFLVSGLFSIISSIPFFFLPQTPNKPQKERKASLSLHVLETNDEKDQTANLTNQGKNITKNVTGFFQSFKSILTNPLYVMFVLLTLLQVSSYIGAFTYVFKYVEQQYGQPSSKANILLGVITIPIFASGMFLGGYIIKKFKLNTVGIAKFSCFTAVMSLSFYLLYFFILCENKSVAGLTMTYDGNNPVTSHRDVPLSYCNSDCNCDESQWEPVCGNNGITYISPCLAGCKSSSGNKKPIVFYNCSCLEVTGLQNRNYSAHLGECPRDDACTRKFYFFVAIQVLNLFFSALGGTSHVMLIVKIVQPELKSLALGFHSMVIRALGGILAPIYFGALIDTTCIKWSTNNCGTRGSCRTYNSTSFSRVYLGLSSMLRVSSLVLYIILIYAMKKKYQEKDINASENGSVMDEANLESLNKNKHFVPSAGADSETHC
Summary of the method: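 Xenopus laevis oocytes were defolliculated with collagenase, and stage IV–V oocytes were injected with 25 ng capped cRNA. They were kept 2–3 days at 18 ± 2 °C in ND96, pH 7.4. Uptake ran at room temperature in ND96 with test compound, using [3H]estrone sulfate for OATP1B1 and 2B1 and [3H]estradiol-17β-glucuronide for OATP1B3. Oocytes were washed in ice-cold ND96, solubilised in 5% SDS and counted by scintillation, with control-oocyte uptake subtracted.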

hOAT1 = biological target: T4, hOAT1 (Homo sapiens, UniProt Q4U2R8); assay: hOAT1 expressing oocytes, [14C]UA uptake inhibition; assay type: cell-based; conditions: inhibitor injected inside the oocyte
T4 sequence (Q4U2R8 1-563): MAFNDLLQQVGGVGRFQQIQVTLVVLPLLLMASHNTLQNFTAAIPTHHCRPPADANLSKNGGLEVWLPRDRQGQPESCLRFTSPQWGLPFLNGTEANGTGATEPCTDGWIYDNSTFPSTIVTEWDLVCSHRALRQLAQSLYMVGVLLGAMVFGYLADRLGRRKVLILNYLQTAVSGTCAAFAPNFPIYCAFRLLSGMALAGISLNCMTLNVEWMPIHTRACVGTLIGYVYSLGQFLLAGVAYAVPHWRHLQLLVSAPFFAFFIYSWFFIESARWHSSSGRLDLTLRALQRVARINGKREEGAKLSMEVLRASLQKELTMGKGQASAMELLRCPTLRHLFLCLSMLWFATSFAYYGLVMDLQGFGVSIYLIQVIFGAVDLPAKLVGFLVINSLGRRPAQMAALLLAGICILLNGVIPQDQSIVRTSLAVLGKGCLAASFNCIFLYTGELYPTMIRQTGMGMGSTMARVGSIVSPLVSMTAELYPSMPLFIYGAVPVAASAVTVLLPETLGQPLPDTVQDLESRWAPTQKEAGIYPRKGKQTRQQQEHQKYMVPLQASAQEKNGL

hOAT10 = hOAT10 (Homo sapiens, UniProt Q9Y226); assay: hOAT10 expressing oocytes, [14C]UA uptake inhibition; assay type: cell-based; conditions: for [14C]UA uptake inhibition via hOAT10, inhibitor inside: inhibitor injected inside the oocyte
hOAT10, sequence (Q9Y226 whole entry): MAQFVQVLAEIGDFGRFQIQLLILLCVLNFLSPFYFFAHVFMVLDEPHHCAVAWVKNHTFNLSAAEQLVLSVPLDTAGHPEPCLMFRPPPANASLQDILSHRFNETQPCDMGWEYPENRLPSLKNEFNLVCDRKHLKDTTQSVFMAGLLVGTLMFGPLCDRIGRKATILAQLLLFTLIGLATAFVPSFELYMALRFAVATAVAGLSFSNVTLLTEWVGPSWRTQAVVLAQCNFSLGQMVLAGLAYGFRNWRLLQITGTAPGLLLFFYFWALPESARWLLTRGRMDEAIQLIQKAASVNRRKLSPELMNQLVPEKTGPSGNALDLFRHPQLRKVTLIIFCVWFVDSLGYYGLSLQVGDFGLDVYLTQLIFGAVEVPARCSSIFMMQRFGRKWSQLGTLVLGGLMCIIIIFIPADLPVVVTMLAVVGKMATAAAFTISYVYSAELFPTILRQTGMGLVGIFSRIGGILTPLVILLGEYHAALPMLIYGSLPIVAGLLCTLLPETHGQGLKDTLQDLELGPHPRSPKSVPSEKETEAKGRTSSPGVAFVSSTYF
Summary of the method: as §1

hURAT1 = biological target: T5, hURAT1 (Homo sapiens, UniProt Q96S37); assay: hURAT1 expressing oocytes, [14C]UA uptake inhibition; assay type: cell-based
T5 sequence (Q96S37 1-553): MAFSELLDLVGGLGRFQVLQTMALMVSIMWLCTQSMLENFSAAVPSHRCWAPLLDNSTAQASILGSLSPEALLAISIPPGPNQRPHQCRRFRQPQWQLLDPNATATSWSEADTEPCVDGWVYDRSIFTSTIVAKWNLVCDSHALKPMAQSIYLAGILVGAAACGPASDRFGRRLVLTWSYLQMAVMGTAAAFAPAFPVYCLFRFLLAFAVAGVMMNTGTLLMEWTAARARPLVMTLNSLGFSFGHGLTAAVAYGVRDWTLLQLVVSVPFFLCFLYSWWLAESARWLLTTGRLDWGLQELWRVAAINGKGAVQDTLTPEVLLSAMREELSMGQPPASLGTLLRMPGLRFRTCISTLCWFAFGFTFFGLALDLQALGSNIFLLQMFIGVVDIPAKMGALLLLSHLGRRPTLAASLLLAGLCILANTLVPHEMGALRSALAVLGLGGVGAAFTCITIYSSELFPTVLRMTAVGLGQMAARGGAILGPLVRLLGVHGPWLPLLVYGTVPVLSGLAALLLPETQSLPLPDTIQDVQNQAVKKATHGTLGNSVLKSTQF

Structure (SMILES) | [14C]UA uptake inhibition via hNPT4, inhibitor outside (hNPT4) | [14C]UA uptake inhibition via hNPT4, inhibitor inside (hNPT4; inhibitor injected inside the oocyte) | [14C]UA uptake inhibition via hOAT3, inhibitor inside (hOAT3) | AUC(0-t) ([1]; iv, 0.43 mg/kg) [µg·h/mL] | half-life ([1]; iv, 0.43 mg/kg, T1/2, rat, iv orbital sinus dosing 0.43 mg/Kg) [h] | AUC(0-t) ([1]; po, 19.6 mg/kg) [µg·h/mL] | Cmax ([1]; po, 19.6 mg/kg) [µg/mL] | Tmax ([1]; po, 19.6 mg/kg) [h] | IC50 (OATP-1B1) [nM] | [14C]UA uptake inhibition via hOAT1, inhibitor inside (hOAT1) | 14C-uric acid transport via hOAT10, inhibitor outside (hOAT10; inhibitor in incubation media) | [14C]UA uptake inhibition via hOAT10, inhibitor outside (hOAT10; inhibitor in uptake solution) | [14C]UA uptake inhibition via hOAT10, inhibitor inside (hOAT10) | [14C]UA uptake inhibition via hOAT10, inhibitor inside (hOAT10; listed as benzbromarone) | Effect on Vmax for [14C]UA uptake (hURAT1; 0.1 µM benzbromarone, 0.3 µM 6-hydroxy benzbromarone in uptake solution) | [14C]UA uptake inhibition via hURAT1, inhibitor inside (hURAT1; inhibitor injected inside the oocyte, [14C]UA 10 µM)
CCCN(CCC)S(=O)(=O)c1ccc(C(=O)O)cc1 [Compound 1, probenecid] | dose-dependent inhibition | moderate inhibition | profound inhibition |  |  |  |  |  |  |  |  |  |  |  |  | 
CCc1oc2cc(F)ccc2c1C(=O)c1cc(Br)c(O)c(Br)c1 [Compound 5, (3,5-dibromo-4-hydroxyphenyl)(2-ethyl-6-fluorobenzofuran-3-yl)methanone] |  |  |  | 2.09 ± 0.119 | ~3 | 60.6 ± 7.9 | 6.46 to 6.47 | 2 to 3 | 739 |  |  |  |  |  |  | 
CCc1oc2ccccc2c1C(=O)c1cc(Br)c(O)c(Br)c1 [Compound 2, benzbromarone] | dose-dependent inhibition |  | not readily inhibited |  |  |  |  |  |  | not readily inhibited | roughly 50 % of control | dose-dependent effect | did not display this effect | did not produce a statistically different uptake as compared to control | reduced | did not produce a profound inhibition

— PMC11872064 (Drug Design, Development and Therapy, 2025)
